Data: ChEMBL document CHEMBL4007404, “Identification of High-Potency Human TLR8 and Dual TLR7/TLR8 Agonists in Pyrimidine-2,4-diamines” (J Med Chem, 2017)
Calls of active or inactive are those of the source. The rule behind the calls is not given here.

Key:
Toll-like receptor 7 = biological target: T1, Toll-like receptor 7 (Homo sapiens, UniProt Q9NYK1); test: Agonist activity at human TLR7 expressed in HEK293 cells co-expressing secreted alkaline phosphatase assessed as induction of NF-kappaB/AP-1 promoter activity by measuring increase in secreted alkaline phosphatase level by spectrophotometric method; type: cell-based
T1 sequence (Q9NYK1 whole entry): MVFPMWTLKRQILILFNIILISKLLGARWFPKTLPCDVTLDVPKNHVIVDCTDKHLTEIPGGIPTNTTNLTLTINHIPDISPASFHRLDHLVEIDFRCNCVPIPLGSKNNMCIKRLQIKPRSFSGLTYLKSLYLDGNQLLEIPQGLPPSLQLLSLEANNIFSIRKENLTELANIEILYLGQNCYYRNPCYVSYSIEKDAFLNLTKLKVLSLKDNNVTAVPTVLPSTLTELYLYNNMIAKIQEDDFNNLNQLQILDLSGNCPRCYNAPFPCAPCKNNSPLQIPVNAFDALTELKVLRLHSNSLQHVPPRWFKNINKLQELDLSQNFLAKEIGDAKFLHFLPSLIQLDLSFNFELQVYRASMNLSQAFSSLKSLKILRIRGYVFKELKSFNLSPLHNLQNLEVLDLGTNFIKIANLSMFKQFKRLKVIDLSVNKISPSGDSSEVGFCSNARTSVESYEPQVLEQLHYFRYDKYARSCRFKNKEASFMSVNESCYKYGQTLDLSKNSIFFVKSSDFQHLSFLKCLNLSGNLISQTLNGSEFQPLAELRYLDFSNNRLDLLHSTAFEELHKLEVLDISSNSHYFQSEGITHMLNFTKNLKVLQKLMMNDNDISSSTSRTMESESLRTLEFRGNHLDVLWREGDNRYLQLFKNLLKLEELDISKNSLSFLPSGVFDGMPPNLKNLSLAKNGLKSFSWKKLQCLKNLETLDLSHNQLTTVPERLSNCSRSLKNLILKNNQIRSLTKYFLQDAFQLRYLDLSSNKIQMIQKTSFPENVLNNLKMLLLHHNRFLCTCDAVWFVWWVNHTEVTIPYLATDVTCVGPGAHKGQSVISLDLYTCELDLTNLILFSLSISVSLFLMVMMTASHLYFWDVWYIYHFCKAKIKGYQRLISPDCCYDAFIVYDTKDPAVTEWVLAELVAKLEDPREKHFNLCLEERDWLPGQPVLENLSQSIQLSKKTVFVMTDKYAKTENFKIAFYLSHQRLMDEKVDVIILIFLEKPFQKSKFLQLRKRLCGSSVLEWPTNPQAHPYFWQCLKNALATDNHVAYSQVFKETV
Summary of the method: (§1)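 HEK293 cells stably co-transfected with the relevant human TLR (2, 3, 4, 5, 7, 8 or 9) plus an NF-κB/AP-1-driven secreted alkaline phosphatase reporter, kept in selection medium. Cells at ~10⁵ cells/ml were exposed to graded concentrations of stimuli in 384-well format, liquid-handler assisted. Supernatant sAP was read at 620 nm with an alkaline phosphatase-specific chromogen.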

[1] = biological target: Toll-like receptor 3 (Homo sapiens) (UniProt O15455); test: Activity at human TLR3 expressed in HEK293 cells co-expressing secreted alkaline phosphatase assessed as induction of NF-kappaB/AP-1 promoter activity by measuring increase in secreted alkaline phosphatase level by spectrophotometric method; type: cell-based; summary of the method: as §1
[2] = biological target: T2, Toll-like receptor 7 (Homo sapiens) (UniProt Q9NYK1); test: Agonist activity at human TLR7 expressed in HEK293 cells co-expressing secreted alkaline phosphatase assessed as induction of NF-kappaB/AP-1 promoter activity by measuring increase in secreted alkaline phosphatase level at 100 uM by spectrophotometric method; type: cell-based
T2 sequence (whole entry): T1 sequence (Q9NYK1 whole entry)

[3] = biological target: T3, Toll-like receptor 8 (Homo sapiens) (UniProt Q9NR97); test: Agonist activity at TLR8 in human PBMC assessed as induction of TNF-alpha production after 16 hrs by multiplexed immunoassay
T3 sequence (whole entry): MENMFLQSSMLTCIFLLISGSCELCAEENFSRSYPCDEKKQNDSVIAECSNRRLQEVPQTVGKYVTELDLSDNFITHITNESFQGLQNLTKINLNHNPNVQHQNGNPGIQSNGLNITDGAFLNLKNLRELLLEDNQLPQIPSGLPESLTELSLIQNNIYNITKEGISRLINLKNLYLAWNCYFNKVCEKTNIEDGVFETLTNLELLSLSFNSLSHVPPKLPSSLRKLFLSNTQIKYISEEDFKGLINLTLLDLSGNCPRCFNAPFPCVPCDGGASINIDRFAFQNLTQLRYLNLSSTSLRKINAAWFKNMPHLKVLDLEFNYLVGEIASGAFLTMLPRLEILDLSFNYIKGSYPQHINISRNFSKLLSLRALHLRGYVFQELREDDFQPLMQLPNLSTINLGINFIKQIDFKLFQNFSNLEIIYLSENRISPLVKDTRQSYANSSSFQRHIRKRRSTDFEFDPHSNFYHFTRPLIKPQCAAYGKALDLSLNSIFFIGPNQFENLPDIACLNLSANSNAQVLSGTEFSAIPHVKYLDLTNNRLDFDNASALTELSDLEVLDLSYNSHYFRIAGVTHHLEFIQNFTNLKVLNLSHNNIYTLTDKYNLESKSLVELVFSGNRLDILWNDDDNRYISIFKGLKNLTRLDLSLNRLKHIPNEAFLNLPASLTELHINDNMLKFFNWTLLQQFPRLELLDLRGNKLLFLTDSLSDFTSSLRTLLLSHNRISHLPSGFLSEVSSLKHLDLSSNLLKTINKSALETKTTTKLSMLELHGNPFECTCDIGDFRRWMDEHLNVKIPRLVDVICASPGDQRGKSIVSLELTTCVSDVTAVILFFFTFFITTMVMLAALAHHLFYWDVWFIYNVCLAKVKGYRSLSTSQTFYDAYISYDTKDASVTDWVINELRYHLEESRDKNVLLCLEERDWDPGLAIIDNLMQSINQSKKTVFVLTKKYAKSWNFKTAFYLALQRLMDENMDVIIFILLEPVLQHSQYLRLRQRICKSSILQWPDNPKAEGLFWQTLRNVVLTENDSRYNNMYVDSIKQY
Summary of the method: (§2)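 Fresh human PBMCs were isolated from venous blood in cell preparation tubes. They were stimulated at 10^5 cells per well for 16 h with graded compound concentrations. Supernatants were taken off by centrifugation and assayed in duplicate on a 41-analyte magnetic bead cytokine/chemokine multiplex panel. Panel analytes include IFN-α2, IFN-γ, IL-12 (p40) and TNF-α.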

[4] = biological target: T3, Toll-like receptor 8 (Homo sapiens); test: Agonist activity at TLR8 in human PBMC assessed as induction of IL-12p40 production after 16 hrs by multiplexed immunoassay; summary of the method: as §2
[5] = biological target: T3, Toll-like receptor 8 (Homo sapiens); test: Agonist activity at TLR8 in human PBMC assessed as induction of IFN-gamma production after 16 hrs by multiplexed immunoassay; summary of the method: as §2
[6] = biological target: T3, Toll-like receptor 8 (Homo sapiens); test: Agonist activity at human TLR8 expressed in HEK293 cells co-expressing secreted alkaline phosphatase assessed as induction of NF-kappaB/AP-1 promoter activity by measuring increase in secreted alkaline phosphatase level at 100 uM by spectrophotometric method; type: cell-based
Summary of the method: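 HEK293 cells stably co-transfected with human TLR8 and NF-κB/AP-1-driven secreted alkaline phosphatase, kept in selection medium. Cells seeded at ~10⁵ cells/ml in 384-well plates with graded stimulus concentrations. Supernatant sAP read spectrophotometrically at 620 nm with an alkaline phosphatase-specific chromogen. TLR-2/-3/-4/-5/-9 reporter lines served as counter-screens.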

Sequence of Toll-like receptor 3 (Homo sapiens) (O15455 whole entry): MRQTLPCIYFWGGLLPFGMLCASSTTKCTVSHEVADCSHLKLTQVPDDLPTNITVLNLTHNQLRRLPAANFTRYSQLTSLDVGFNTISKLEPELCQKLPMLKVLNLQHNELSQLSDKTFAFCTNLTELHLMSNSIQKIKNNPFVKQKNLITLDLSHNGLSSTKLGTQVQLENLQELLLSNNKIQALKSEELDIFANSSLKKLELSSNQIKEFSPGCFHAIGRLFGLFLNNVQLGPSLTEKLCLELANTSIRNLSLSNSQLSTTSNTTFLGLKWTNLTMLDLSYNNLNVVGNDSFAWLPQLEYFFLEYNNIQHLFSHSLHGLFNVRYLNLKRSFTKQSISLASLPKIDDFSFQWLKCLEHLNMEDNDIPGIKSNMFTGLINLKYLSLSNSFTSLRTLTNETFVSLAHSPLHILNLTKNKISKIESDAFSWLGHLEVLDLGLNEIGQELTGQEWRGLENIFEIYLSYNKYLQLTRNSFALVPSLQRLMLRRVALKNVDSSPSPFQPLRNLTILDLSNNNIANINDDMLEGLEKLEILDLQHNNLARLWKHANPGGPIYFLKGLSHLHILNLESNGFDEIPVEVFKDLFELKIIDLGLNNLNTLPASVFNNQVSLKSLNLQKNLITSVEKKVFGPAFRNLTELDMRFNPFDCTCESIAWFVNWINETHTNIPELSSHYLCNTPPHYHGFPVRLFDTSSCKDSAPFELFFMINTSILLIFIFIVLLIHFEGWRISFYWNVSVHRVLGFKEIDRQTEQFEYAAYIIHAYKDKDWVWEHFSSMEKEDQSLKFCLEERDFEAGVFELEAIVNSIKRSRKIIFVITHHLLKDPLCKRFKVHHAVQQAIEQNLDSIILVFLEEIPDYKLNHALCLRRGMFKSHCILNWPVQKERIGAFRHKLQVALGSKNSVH

Row | Compound | EC50 (Toll-like receptor 7) [µM] | Activity [1] | also measured
1 | CCCCNc1nc(N)nc(C)c1CCCN(C)CCOC | 1.24 | inactive | 
2 | CCCCNc1nc(N)nc(C)c1CCCN(CC)CC |  | inactive | Activity [2]: inactive
3 | CCCCNc1nc(N)nc(C)c1CCCN1Cc2ccccc2C1 | 0.375 | inactive | Activity [3]: Active; Activity [4]: Active; Activity [5]: Active
4 | CCCCNc1nc(N)nc(C)c1CCCn1ccc2ccccc21 | 0.14 | inactive | 
5 | CCCCNc1nc(N)nc(C)c1CCCCN1CCOCC1 | 1.4 | inactive | 
6 | CCCCNc1nc(N)nc(C)c1CCCN(C)C | 0.958 | inactive | 
7 | CCCCNc1nc(N)nc(C)c1CCCn1cccn1 | 0.398 | inactive | 
8 | CCCCNc1nc(N)nc(C)c1CCCn1c(C)nc2ccccc21 | 0.379 | inactive | Activity [3]: Active; Activity [4]: Active; Activity [5]: Active
9 | CCCCNc1nc(N)nc(C)c1CCc1ccccc1 | 2.82 | inactive | 
10 | CCCCNc1nc(N)nc(C)c1CCCCO | 1.02 | inactive | 
11 | CCCCNc1nc(N)nc(C)c1C | 3.4 | inactive | 
12 | C#Cc1c(C)nc(N)nc1NCCCC |  | inactive | Activity [2]: inactive
13 | CCCCNc1nc(N)nc(C)c1CCCN1C(=O)c2ccccc2C1=O | 1.29 | inactive | 
14 | CCCCNc1nc(N)nc(C)c1CCCN1CCCCCC1 | 0.73 | inactive | 
15 | CCCCNc1nc(N)nc(C)c1CCCN1CCOCC1 | 0.046 | inactive | 
16 | CCCCNc1nc(N)nc(C)c1CCCc1ccccc1 | 0.194 | inactive | Activity [5]: inactive
17 | CCCCNc1nc(N)nc(C)c1CCCN1CCN(c2ccccc2)CC1 | 1.16 | inactive | 
18 | CCCCNc1nc(N)nc(C)c1CCCCCc1ccccc1 | 0.265 | inactive | 
19 | CCCCNc1nc(N)nc(C)c1C#CCN1CCOCC1 |  | inactive | Activity [2]: inactive

Row | Compound | EC50 (Toll-like receptor 7) [µM] | Activity [1] | also measured
20 | CCCCNc1nc(N)nc(C)c1CCCC | 0.59 | inactive | 
21 | CCCCNc1nc(N)nc(C)c1CCCn1cncn1 | 1.16 | inactive | 
22 | CCCCNc1nc(N)nc(C)c1CCCN1CCNCC1 | 1.64 | inactive | 
23 | CCCCNc1nc(N)nc(C)c1CCCC1CCCCC1 | 1.1 | inactive | Activity [6]: inactive
24 | CCCC#Cc1c(C)nc(N)nc1NCCCC |  | inactive | Activity [2]: inactive
25 | CCCCNc1nc(N)nc(C)c1CCCN1CCN(C(=O)OC(C)(C)C)CC1 |  | inactive | Activity [2]: inactive
26 | CCCCNc1nc(N)nc(C)c1CCCC(C)(C)O | 2.89 | inactive | 
27 | CCCCNc1nc(N)nc(C)c1C#C[Si](C)(C)C |  | inactive | Activity [2]: inactive
28 | CCCCNc1nc(N)nc(C)c1CCC(C)(C)O | 3.26 | inactive | 
29 | CCCCNc1nc(N)nc(C)c1CCCN1CCCCC1 | 0.71 | inactive | Activity [3]: Active; Activity [4]: Active; Activity [5]: Active
30 | CCCCNc1nc(N)nc(C)c1C#CCc1ccccc1 |  | inactive | Activity [2]: inactive; Activity [6]: inactive
31 | CCCCNc1nc(N)nc(C)c1CCCN1CCSCC1 | 0.714 | inactive | 
32 | CCCCNc1nc(N)nc(C)c1CCCN1CCCC1 | 0.562 | inactive | 
33 | CCCCNc1nc(N)nc(C)c1CCCCc1ccccc1 | 0.262 | inactive | 
34 | CCCCNc1nc(N)nc(C)c1CCCN1CCN(C)CC1 | 0.251 | inactive | 
35 | CCCCNc1nc(N)nc(C)c1C#CCN1CCCCC1 |  | inactive | Activity [2]: inactive
36 | CCCCCc1c(C)nc(N)nc1NCCCC | 0.51 | inactive | 
37 | CCCCNc1nc(N)nc(C)c1CC | 1.27 | inactive | 
